Test results taken from ChEMBL document CHEMBL1124072, “1,2,4-Trioxanes as potential antimalarial agents” (J Med Chem, 1988).
≈ marks a conversion by molar mass, not a printed value.

System: Plasmodium falciparum
Test: In vitro EC50 against chloroquine susceptible Plasmodium falciparum by [3H]hypoxanthine incorporation
Format: functional, organism-based
Outline: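 Chloroquine-susceptible P. falciparum cultured in vitro and tested by the Desjardins method. Inhibition of parasite [3H]hypoxanthine uptake is the read-out. The value is the concentration (ng/mL) giving 50% inhibition of uptake.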

SMILES	IC50 [µg/mL]
CC1(C)CCC[C@@]2(C)O[C@]3(C)CC[C@]12OO3	1.35 (≈ 5.97 µM)
C[C@@H](O)C[C@@]12C=C[C@]3(OO1)C(C)(C)CCC[C@@]3(C)O2	4.93 (≈ 18.4 µM)
CC(C[C@@]12CC[C@]3(OO1)C(C)(C)CCC[C@@]3(C)O2)OC(=O)c1ccccc1 (stereo partly specified)	0.0239 (≈ 0.0638 µM)
C[C@H](C[C@@]12C=C[C@]3(OO1)C(C)(C)CCC[C@@]3(C)O2)OC(=O)c1ccccc1	0.789 (≈ 2.12 µM)
CC1(C)CCC[C@@]2(C)O[C@]3(C)C=C[C@]12OO3	> 1.2
C[C@@H](O)C[C@@]12CC[C@]3(OO1)C(C)(C)CCC[C@@]3(C)O2	0.389 (≈ 1.44 µM)
COC(=O)C[C@@]12CC[C@]3(OO1)C(C)(C)CCC[C@@]3(C)O2	0.083 (≈ 0.292 µM)
C[C@H](C[C@@]12CC[C@]3(OO1)C(C)(C)CCC[C@@]3(C)O2)OC(=O)c1ccccc1	1.12 (≈ 2.99 µM)
COC(=O)C[C@@]12C=C[C@]3(OO1)C(C)(C)CCC[C@@]3(C)O2	0.096 (≈ 0.34 µM)
C[C@@H]1CC[C@H]2[C@@H](C)C(=O)O[C@@H]3O[C@@]4(C)CC[C@@H]1[C@]32OO4 [ARTEMISININ]	0.00113 (≈ 0.004 µM)
CC(C[C@@]12C=C[C@]3(OO1)C(C)(C)CCC[C@@]3(C)O2)OC(=O)c1ccccc1 (stereo partly specified)	0.733 (≈ 1.97 µM)
